Sampled rows, rich in hits. Any-hit rate of the full collection: about 2%.
SENP1 inh = blocks the human SENP1 SUMO protease catalytic domain | Q9P0U3 | recombinant SENP1 catalytic domain, CyPet-SUMO1-YPet FRET cleavage | inhibition, % at 10 µM | 0.21% of 360,000 active | AID 624204;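 active = inhibition at least 30% at 10 µM, raw YFP signal under a set limit, fluorescence ratio 0.5 to 1.5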;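 also: 0% = enzyme with DMSO and 100% = no enzyme wells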
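system = hSENP1 catalytic domain, recombinant | reagent = SFCypet-SUMO1-SFYpet substrate at 25 nM | doses = one dose per compound, 10 µM, 0.5% DMSO | incubation = enzyme reaction for 50 min at room temperature, dark | measured by = FRET, CFP and YFP emission | controls = no-enzyme low, enzyme-DMSO high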
Rpn11 inh = inhibitors of human proteasome Rpn11. O00487. 0.59% of 360,000 active. human 26S proteasome, Ub4-pepOG fluorescence polarization; 20S core pre-blocked with epoxomicin. inhibition, % at 20 µM;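 active = inhibition at 20 µM, scaled to each plate's controls, above about 33%, limit read from the data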
ATG4B inh = ATG4B (human) cysteine protease inhibition; Q9Y4P1; ATG4B cleavage of LC3-PLA2, NBD-HPC fluorescence, 1 h; inhibition, % at 8.33 µM; 0.51% of 340,000 active
CSN inh = inhibitors of human CSN-mediated cullin deneddylation; Q92905; Purified CSN, SCF-Nedd8-OG deneddylation, fluorescence polarization; inhibition, % at 12.5 µM; 0.38% of 360,000 active;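 active = pattern-corrected inhibition above about 35%, with an unprinted fluorescence ratio check between 0.5 and 1.5, limit read from the data, passing the limit was not always enough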;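 also: 0% = enzyme with substrate and 100% = substrate without enzyme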
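Assay system: Purified human Csn5 enzyme expressed in HEK293T cells | Amount: Enzyme 0.24 nM | Measured by: Fluorescence polarization readout | Medium: Tris/NaCl/DTT buffer, pH 7.5 | Compound dosing: One concentration, 12.5 µM, 0.25% DMSO | Times: 90 min incubation of compound, enzyme and substrate at room temperature | Control set: no-enzyme wells high, enzyme-with-substrate wells low | Read-out: % inhibition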
HNF4A DNA FP = change in binding of human HNF4 alpha to DNA; HNF4a-FITC DNA binding, fluorescence polarization, 1 h; P41235; AID 1224865; 0.3% of 360,000 active; activity change, % at 10 µM; in the data active = activity change above about 30%, passing the limit was not always enough
TPT1 inh = C. albicans TPT1 enzyme inhibition. recombinant caTPT1, FP RNA substrate dephosphorylation. inhibition, % at 5 µM. 0.81% of 300,000 active;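 active = inhibition above the mean of all tested compounds plus 3 SD, set per screening campaign, cut at about 24% in these data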;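 also: plate controls were DMSO alone for no effect and ferristatin control at 100 nM for full effect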
TPT1 inh confirm = confirmation of Candida albicans TPT1 inhibitors. inhibition, % at 5 µM. recombinant caTPT1, fluorescence polarization, RNase T1 coupled. 74% of 2,400 active. AID 2149. shares compounds with TPT1 inh;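 active = inhibition above the primary screen limit, the mean inhibition of all tested compounds plus 3 SD, cut at about 25% in these data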
RNase T1 counter = blocks Aspergillus oryzae RNase T1, a TPT1 counter-screen; shares compounds with TPT1 inh; RNase T1 cleavage, fluorescence polarization, 1536-well; inhibition, % at 5 µM; 83% of 2,400 active; AID 2153;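 active = inhibition above the solvent-only control well mean plus 3 SD, limit set per screening run, cut at about 23% in these data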;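 also: plate controls were DMSO wells with enzyme for no effect and wells without RNase T1 for full effect; inhibitors block cleavage so intact labeled substrate keeps polarization high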
Rpn11 confirm = confirmation of human proteasome Rpn11 inhibitors. purified human 26S proteasome, Ub4-pepOG fluorescence polarization; proteasome pretreated with epoxomicin. shares compounds with Rpn11 inh. 29% of 1,900 active. inhibition, % at 20 µM
MMP-2 inh = blocks human MMP-2, flagging nonselective RPN11 hits; inhibition, % at 20 µM; 4% of 1,900 active; recombinant MMP-2, FRET peptide cleavage fluorescence; shares compounds with Rpn11 inh;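 also: human MMP-2 activated beforehand with APMA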
Target sequence (P08253 whole entry, looked up): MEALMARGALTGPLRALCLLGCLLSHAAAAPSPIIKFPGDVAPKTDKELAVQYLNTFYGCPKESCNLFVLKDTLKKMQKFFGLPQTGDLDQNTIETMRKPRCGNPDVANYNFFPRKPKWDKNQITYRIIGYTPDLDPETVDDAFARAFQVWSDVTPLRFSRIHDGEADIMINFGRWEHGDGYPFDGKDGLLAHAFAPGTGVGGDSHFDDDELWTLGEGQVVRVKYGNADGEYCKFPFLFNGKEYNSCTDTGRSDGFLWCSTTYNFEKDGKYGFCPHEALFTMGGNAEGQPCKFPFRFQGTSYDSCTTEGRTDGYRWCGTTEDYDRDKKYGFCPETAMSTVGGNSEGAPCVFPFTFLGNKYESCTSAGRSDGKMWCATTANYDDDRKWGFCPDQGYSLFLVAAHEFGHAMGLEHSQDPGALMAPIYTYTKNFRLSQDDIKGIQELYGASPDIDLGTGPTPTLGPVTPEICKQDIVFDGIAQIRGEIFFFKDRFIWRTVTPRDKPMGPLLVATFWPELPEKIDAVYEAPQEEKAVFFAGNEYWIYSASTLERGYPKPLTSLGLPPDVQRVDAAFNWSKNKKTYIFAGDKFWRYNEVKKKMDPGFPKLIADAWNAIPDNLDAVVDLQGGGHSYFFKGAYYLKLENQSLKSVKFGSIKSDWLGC
Thrombin inh = blocks bovine thrombin, flagging nonselective RPN11 hits. shares compounds with Rpn11 inh. inhibition, % at 20 µM. bovine thrombin cleavage of Ub4-pepOG, fluorescence polarization. AID 602333. 13% of 1,900 active;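 active = mean inhibition at least 40% at 20 µM, or signal 3 deviations below plate average, so some actives read negative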;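 also: plate controls were thrombin with DMSO for no effect and buffer wells lacking thrombin for full effect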
SENP1 inh conf = confirmation of human SENP1 SUMO protease inhibitors; shares compounds with SENP1 inh; recombinant SENP1, CyPet-SUMO1-YPet FRET cleavage; inhibition, % at 10 µM; 34% of 520 active; in the data active = inhibition mostly above about 35%, no sharp cut-off; inactive = mostly below about 32%;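 also: 0% = enzyme with DMSO and 100% = no enzyme control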
SENP1 kin conf = confirmation of human SENP1 SUMO protease inhibitors, kinetic. shares compounds with SENP1 inh. recombinant SENP1, CyPet-SUMO1-YPet FRET kinetic cleavage. inhibition, % at 10 µM. 26% of 520 active. AID 651690; in the data active = inhibition mostly above about 32%, no sharp cut-off; inactive = mostly below about 29%;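 also: 0% = DMSO with enzyme and 100% = no enzyme substrate only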
* hit, by the source's call. Rule as the data show it, unless noted: active = inhibition above about 40%; inactive = the rest.

For CC(CCl)n1c(=O)c2ccccc2n1C(=O)c1ccccc1 (stereo not given) the results were SENP1 inh 3, CSN inh -1 and HNF4A DNA FP 6.
`CCCS(=O)(=O)NC(=O)C1(C)CCCN(C(=O)c2nc3ccccc3s2)C1` (stereo not given) gave SENP1 inh 0, Rpn11 inh 1, CSN inh 0 and HNF4A DNA FP -3.
COc1ccc(/C=N/Nc2ccc([N+](=O)[O-])cc2)cc1Cn1cc([N+](=O)[O-])cn1 was read as SENP1 inh -21, Rpn11 inh 54*, ATG4B inh 0, CSN inh 4, HNF4A DNA FP 13, TPT1 inh 108*, TPT1 inh confirm 83*, RNase T1 counter 92*, Rpn11 confirm -3, MMP-2 inh -23 and Thrombin inh -4.
For COc1cc(/C=N/NC(=O)c2cncc(Br)c2)cc([N+](=O)[O-])c1O the results were SENP1 inh -32, Rpn11 inh 68*, ATG4B inh 3, CSN inh 10, HNF4A DNA FP 11, TPT1 inh 44*, TPT1 inh confirm 49*, RNase T1 counter 64*, Rpn11 confirm 18, MMP-2 inh 28 and Thrombin inh 7.
`Cc1cc(C)cc(N(CCC#N)C(=O)CSc2ncnc3sccc23)c1` gave SENP1 inh -4, Rpn11 inh -3, ATG4B inh -11, CSN inh 0 and HNF4A DNA FP 1.
COc1ccc(C2(C)NC(=O)N(CC(=O)Nc3ccc(-c4nc5ccc(C)cc5s4)cc3)C2=O)cc1 (stereo not given) was read as SENP1 inh -51, Rpn11 inh 14, ATG4B inh 8, CSN inh -3, HNF4A DNA FP 9 and TPT1 inh 19.
Screening CCSC1=N/C(=C\C=C2/Oc3ccccc3N2CC)C(=O)S1 returned SENP1 inh 43*, ATG4B inh 1, CSN inh 118, HNF4A DNA FP 187, TPT1 inh 138*, TPT1 inh confirm 148*, RNase T1 counter 143*, SENP1 inh conf 28 and SENP1 kin conf 17.
For O=C(CCCN1C(=O)/C(=C/c2ccccc2)SC1=S)Nc1ccc(C(=O)O)c(O)c1 the results were SENP1 inh 2, Rpn11 inh 10, ATG4B inh 26, CSN inh 5, HNF4A DNA FP 1 and TPT1 inh -3.
CCN1/C(=C\C=C2\C(=O)N(C)C(=S)N2C)Sc2ccccc21 was read as SENP1 inh 37*, Rpn11 inh 55*, ATG4B inh 7, CSN inh 9, HNF4A DNA FP 32, TPT1 inh 47*, TPT1 inh confirm 60*, RNase T1 counter 73*, Rpn11 confirm 3, MMP-2 inh -15, Thrombin inh -3, SENP1 inh conf -9 and SENP1 kin conf -11.
`CCOC(=O)c1sc2cc([N+](=O)[O-])cc(SCC(=O)OC)c2c1N` gave SENP1 inh 66*, Rpn11 inh 36, ATG4B inh -11, CSN inh 15, HNF4A DNA FP 14, TPT1 inh 29*, TPT1 inh confirm 35*, RNase T1 counter 49*, SENP1 inh conf 25 and SENP1 kin conf 2.
CCOC(=O)C1CCN(C(=O)c2cccc(S(=O)(=O)N3CCCc4ccccc43)c2)CC1 was read as SENP1 inh -1, Rpn11 inh -4, ATG4B inh -10, CSN inh 2 and HNF4A DNA FP 3.
For Cc1ccccc1NC(=O)c1c(C)[nH]c(=S)c(C#N)c1-c1ccc(Cl)cc1 the results were SENP1 inh 50*, Rpn11 inh 13, ATG4B inh 2, CSN inh -2, HNF4A DNA FP 1, TPT1 inh 30*, TPT1 inh confirm 15, RNase T1 counter 22*, SENP1 inh conf 5 and SENP1 kin conf 8.
Screening O=C(Nc1cc(F)cc(F)c1)c1ccc(NCCc2ccccc2)c([N+](=O)[O-])c1 returned SENP1 inh 38*, ATG4B inh -6, CSN inh 119, HNF4A DNA FP 115, TPT1 inh 67*, TPT1 inh confirm 92*, RNase T1 counter 102*, SENP1 inh conf 36* and SENP1 kin conf 36*.
Screening COC(=O)/C=c1/s/c(=C(\C#N)C(=O)NCc2ccco2)n(-c2ccc(C)cc2)c1=O returned SENP1 inh 37*, Rpn11 inh 57*, ATG4B inh 5, CSN inh 31, HNF4A DNA FP 5, TPT1 inh 82*, TPT1 inh confirm 20, RNase T1 counter 27*, Rpn11 confirm 11, MMP-2 inh -12, Thrombin inh 20, SENP1 inh conf 12 and SENP1 kin conf 10.
`NC(=O)N/N=C/c1ccc(N2CCOCC2)s1` gave SENP1 inh 47*, ATG4B inh 3, CSN inh 5, HNF4A DNA FP 71*, TPT1 inh 81*, TPT1 inh confirm 123*, RNase T1 counter 130*, SENP1 inh conf 75* and SENP1 kin conf 52*.
For O=C(c1ccc(Cl)cc1)N1CCC(C(=O)N2CCN(c3ncccn3)CC2)CC1 the results were SENP1 inh -1, Rpn11 inh 0, ATG4B inh -9, CSN inh -3 and HNF4A DNA FP 2.
